Assay outcomes from PubChem BioAssay.
An excerpt weighted towards active compounds, which were near 2.9% of everything screened.
ADAM17 inh – ADAM17 inhibitors, primary screen, biochemical, QFRET; Disintegrin and metalloproteinase domain-containing protein 17 (Homo sapiens), P78536; recombinant ADAM17, EDANS/DABCYL FRET peptide cleavage; inhibition, % at 6.95 µM; 370,000 tested, 0.83% active; AID 720648, 2013;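 active = inhibition above the mean of compounds lying between control limits plus 3 SD, set per campaign, cut at about 8.5% in these data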;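 note: 0% = DMSO-only wells as the low control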
FAS-TE inh – FAS thioesterase domain inhibitors, primary screen, biochemical, fluorescence intensity, uHTS. recombinant FAS-TE, OMFH fluorogenic substrate, fluorescence endpoint. inhibition, % at 15 µM. 360,000 tested, 0.67% active. AID 602261, 2012;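 active = compounds whose normalised, plate-corrected inhibition of enzyme fluorescence in the single-dose primary screen is 50% or more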;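 note: 0% = DMSO with enzyme and 100% = substrate without enzyme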
ADAM10 inh – human ADAM10 inhibitors, primary screen, biochemical, QFRET, HTS | Disintegrin and metalloproteinase domain-containing protein 10 (Homo sapiens), O14672 | recombinant ADAM10, EDANS/DABCYL FRET peptide cleavage, 3 h | inhibition, % at 7 µM | 370,000 tested, 0.62% active;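 active = inhibition above a per-campaign cutoff equal to the mean of compounds falling between control-based bounds plus 3 SD, cut at about 20% in these data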;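 note: 0% = DMSO wells while the 100% control is not disclosed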
Target sequence (O14672 214-748 limits assumed): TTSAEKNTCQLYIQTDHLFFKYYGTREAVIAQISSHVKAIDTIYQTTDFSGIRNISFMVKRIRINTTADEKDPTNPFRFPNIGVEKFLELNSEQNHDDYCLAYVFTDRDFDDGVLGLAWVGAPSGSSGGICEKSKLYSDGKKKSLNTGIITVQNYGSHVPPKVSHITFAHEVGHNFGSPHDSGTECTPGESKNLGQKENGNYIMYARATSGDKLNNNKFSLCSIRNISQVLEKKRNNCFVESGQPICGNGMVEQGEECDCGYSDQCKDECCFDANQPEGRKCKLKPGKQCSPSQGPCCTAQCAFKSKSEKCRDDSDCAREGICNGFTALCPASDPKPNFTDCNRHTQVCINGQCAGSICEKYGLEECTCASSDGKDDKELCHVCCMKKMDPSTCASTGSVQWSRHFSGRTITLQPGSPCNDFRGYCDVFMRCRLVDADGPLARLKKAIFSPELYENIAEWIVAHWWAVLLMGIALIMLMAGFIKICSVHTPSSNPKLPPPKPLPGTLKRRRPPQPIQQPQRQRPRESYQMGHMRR
CaV13 FRET inh – Primary screen for inhibitors of IQ motif and Ca2+-dependent inactivation inhibitor domain binding in CACNA1D, Förster resonance energy transfer in living cells, …; HEK cells, CFP/YFP FRET ICDI-IQ, plate reader, 10 min; percent FRET-ratio fall versus neutral wells; inhibition, % at 12.3 µM; 340,000 tested, 0.098% active; AID 743397;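 active = mean replicate inhibition of at least 30% and at least 1% of replicates passing that level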;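 note: 0% = median of the neutral control wells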
Arrestin-AP2 inh – inhibitors of beta-arrestin/AP2 binding, primary screen, biochemical, GPCR trafficking, flow cytometry; FITC-arrestin peptide / GST-AP2 beads; AP2 beta2 appendage carries R879A mutation; beta-arrestin 1 C-terminal peptide binding to AP2 beta2-adaptin appendage (human); 340,000 tested, 0.31% active; AID 504490, 2011; inhibition, % at 10 µM;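 active = inhibition above a set limit, near 3 SD of compounds lacking own fluorescence, cut at about 54% in these data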;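 note: plate controls were DMSO wells for no effect and 5 µM unlabelled arrestin peptide for full effect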
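Assay system: GST-AP2 R879A bound to glutathione beads, E. coli-expressed; Medium: PBS with 0.05% Tween 20 and 0.1% BSA; Also added: fluorescein-tagged arrestin peptide at 50 nM final; Timing: 12 min plus 1 h, RT; Measured by: flow cytometry, FL1 (488/535 nm); Evaluation: percent drop in bead-associated FITC signal.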
NRP1-CendR mod – modulators of CendR peptide binding to NRP-1, primary screen, biochemical, fluorescence polarization, uHTS; FAM-RPARPAR peptide binding to NRP-1; inhibition, % at 25 µM; 360,000 tested, 0.85% active; AID 602438, 2012;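 active = inhibition or corrected inhibition above about 18%, plus a signal ratio from 0.5 to 1.5, limit read from the data, passing the limit was not always enough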
Active calls of the source: *; i = inactive; / = not tested or not shown; + = active, no number.

SMILES	ADAM17 inh	FAS-TE inh	ADAM10 inh	CaV13 FRET inh	Arrestin-AP2 inh	NRP1-CendR mod
O=C(/C=C/c1ccc(O)c([N+](=O)[O-])c1)c1ccc2ccccc2c1	-1	-2	12	-4	20	8
CCC(=O)NCCCNc1nc2c(C)cccc2cc1C#N	-126	-4	-412	46*	-3	-9
O=[N+]([O-])c1ccc(-c2nc(Nc3ccc(O)cc3)c3ccccc3n2)cc1	-3	18	-2	-4	-6	6
O=[N+]([O-])c1ccccc1/C=C/C=Nn1c(-c2ccc(F)cc2)n[nH]c1=S	4	/	13	/	/	/
COCc1[nH]nc2c1C(c1ccc(Br)cc1)N(Cc1ccccc1)C2=O (stereo not given)	1	/	4	-4	/	/
Oc1ccc2oc3c(c2c1)CCCC3	-1	1	1	/	2	28*
CN1CCN(C2=C(Cl)C(=O)c3ccccc3C2=O)CC1	-4	23	-11	-7	41	36*
COCCNC(=O)C1CCCN(C(=O)/C=C/c2ccccc2)CC1 (stereo not given)	-3	-8	-3	-5	/	2
COc1ccc(NC(=O)c2oc3ccccc3c2NC(=O)C2CC2)cc1OC	3	1	1	-6	0	30*
C/C(C=NNC(=O)CSc1nnc(-c2ccc(Cl)cc2)n1-c1ccccc1)=C\c1ccccc1	3	/	3	/	/	/
Cc1cc(C)cc(N2CCCn3c2nc2c3c(=O)n(CC(=O)OCc3ccccc3)c(=O)n2C)c1	/	22	/	-8	-4	-10
COc1ccc(N2CCN(CCNS(=O)(=O)c3cccs3)CC2)cc1	-5	/	-8	/	/	/
COc1ccccc1NC(=S)NCCC(c1ccccc1)c1ccccc1	4	25	7	-20	8	8
Cc1nc(SCc2ccc(C(=O)O)cc2)nc2c1CCCC2	2	-3	8	-6	6	42*
CCC(C)NC(=S)N1CCN(Cc2ccc3c(c2)OCO3)CC1 (stereo not given)	-1	-5	0	133*	-8	19
CC(C)(C)OC(=O)N1CCCC(C(=O)Nc2cccc(C(=O)N3CCOCC3)c2)C1 (stereo not given)	2	-5	-7	-6	25	-12
CN(C)S(=O)(=O)c1cccc(NC(=O)C2CCCN(C(=O)c3ccc(Cl)cc3)C2)c1 (stereo not given)	0	0	0	-9	/	10
CCN(CC)c1ncnc2c1ncn2[C@H]1CN(Cc2ccccc2)C[C@@H](COC(C)=O)O1	-4	6	-4	-10	/	-9
CCn1c(CCn2c3ccccc3c3ccccc32)n[nH]c1=S	1	-2	0	-3	9	40*
Cc1cccc(C)c1-n1nnnc1C1c2ccccc2OCC(=O)N1Cc1ccc(F)cc1 (stereo not given)	1	/	1	/	/	/
CC(=O)c1cc2ccc(O)cc2oc1=O	i	-6	i	33*	32	13
O=C(c1cccc(S(=O)(=O)N2CCCCC2)c1)N1CCc2ccccc21	8	19	7	-9	-4	32*
CCCCOc1ccc(/C=C2/Sc3ccccc3C2=O)cc1	-5	19	-9	-4	0	35*
C[C@H](CO)N1C[C@H](C)[C@@H](CN(C)C(=O)Nc2ccc3c(c2)OCO3)Oc2c(NC(=O)Nc3ccc4c(c3)OCO4)cccc2C1=O	0	55*	0	-5	-13	23
COC(=O)C1N[C@@H]([C@@H](NC(=O)COc2ccccc2)C(=O)NCc2ccccc2)SC1(C)C (stereo not given in full)	-1	3	2	-6	-6	32*
SMILES	ADAM17 inh	FAS-TE inh	ADAM10 inh	CaV13 FRET inh	Arrestin-AP2 inh	NRP1-CendR mod
CC(=NNC(=S)Nc1ccccc1Cl)c1ccccn1	2	2	1	-8	15	15
COc1ccc(C/C(C)=N/NC(=S)Nc2ccc(Cl)cc2)cc1	-5	2	-7	-4	23	41*
COc1ccccc1NC(=S)NNC(=O)c1ccccc1Br	-1	-15	13	-3	-11	21*
O=C(N/N=C/c1ccc2c(c1)OCO2)c1cccc2ccccc12	1	7	0	-3	-3	30*
C=CCN1C(=S)CC(c2ccccc2)=Nc2ccccc21	4	25	9	63*	17	9
CCCCOc1ccccc1-c1ccccc1CN1[C@@H](C(C)C)COCCS1(=O)=O	3	22	8	-4	1	-2
Cc1ccnc(NC(=O)COc2ccc3oc4c(c3c2)CCCC4)c1	2	-5	-2	/	5	44*
Cc1ccc(C(=O)/C=C/NCc2ccc(F)cc2)cc1	7	3	2	-5	13	36*
COc1ccc(/C=C2/CN(Cc3ccc(OC)cc3OC)C3=N[C@H](c4ccccc4)CC(=O)N32)cc1	2	/	-4	/	/	/
CC(=O)n1c2ccccc2c2c1c1ccccc1n2C	-70	-13	-325	-5	-3	38*
Cc1ccc(C)c(NC(=S)NCCCN2CCOCC2)c1	-2	-7	-3	-6	41	-5
CCN(CCCNC(=O)CNC(=O)c1nn(-c2ccc(OC)cc2OC)c(=O)c2ccccc12)c1cccc(C)c1	6	0	11	-7	-18	25*
COc1cccc2oc3cc(C#CC4(O)CCCCC4)ccc3c(=O)c12	-65	0	-248	-3	-2	5
Cc1ccc(C2=CCN(C)C(=O)N2c2ccccc2)cc1	-2	/	-3	/	/	/
Cc1cccc(CN2CCN(C3CN(Cc4cn(Cc5cccc(Cl)c5)nn4)S(=O)(=O)C3)CC2)c1 (stereo not given)	2	-3	-1	-6	/	23*
Cc1nn(CCC#N)c(NC(=O)c2ccc(Cl)cc2Cl)c1P(=O)(Nc1ccc([N+](=O)[O-])cc1)N1CCOCC1 (stereo not given)	-3	52*	1	-4	25	0
Cc1ccc2c(c1)S/C(=C\c1cccc[n+]1C)N2CCO	-2	-7	8	-3	-21	-7
